According to ChEMBL document CHEMBL1150226, “Cytotoxic constituents from leaves of Aglaia elliptifolia” (2001):
Converted amounts (≈) assume the structure as drawn.

Columns and labels:
Type in all cases: functional
Settings in all cases: read-out: ED50 (the source's name)
A549 = assay: Cytotoxicity against human A549 cells
In short: (§1)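 Cell lines obtained from the American Type Culture Collection; the assay protocol itself is given only by reference to earlier work.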

HL-60 = assay: Cytotoxicity against human HL60 cells; in short: as §1
HT-29 = assay: Cytotoxicity against human HT-29 cells; in short: as §1
KB = assay: Cytotoxicity against human KB cells
In short: (§2)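 KB and P-388 cells supplied by an academic laboratory (University of Illinois at Chicago); the assay protocol itself is given only by reference to earlier work.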

P388 = assay: Cytotoxicity against mouse P388 cells; in short: as §2

Row | Compound | EC50 (A549) [µg/mL] | EC50 (HL-60) [µg/mL] | EC50 (HT-29) [µg/mL] | EC50 (KB) [µg/mL] | EC50 (P388) [µg/mL]
1 | C/C=C(\C)C(=O)NC(CCCO)NC(=O)/C=C/c1ccccc1 (stereo not given) | > 50 | 32.1 (≈ 101 µM) | > 50 | > 50 | 3.62 (≈ 11.4 µM)
2 | C/C=C(\C)C(=O)N[C@@H]1CCCN1C(=O)[C@@H]1[C@@H](c2ccccc2)[C@]2(c3ccc(OC)cc3)Oc3cc(OC)cc(OC)c3[C@@]1(O)[C@@H]2O [ELLIPTIFOLINE] | 18.9 (≈ 30.1 µM) | > 50 | > 50 | > 50 | 3.41 (≈ 5.42 µM)
3 | COc1ccc([C@@]23Oc4cc(OC)cc(OC)c4[C@]2(O)[C@H](O)[C@H](C(=O)O)[C@H]3c2ccccc2)cc1 [ROCAGLOIC ACID] | 0.00074 (≈ 0.00155 µM) | 0.00084 (≈ 0.00176 µM) | 0.00084 (≈ 0.00176 µM) | 0.0023 (≈ 0.00481 µM) | 0.0012 (≈ 0.00251 µM)
